Results on 6 molecules are retold here after ChEMBL document CHEMBL1134834, “Quinoxalinylethylpyridylthioureas (QXPTs) as potent non-nucleoside HIV-1 reverse transcriptase (RT) inhibitors. Further SAR studies and identification of a novel orally bioavailable hydrazine-based antiviral agent” (J Med Chem, 2001).

Assay [1] concerns the target Human immunodeficiency virus type 1 reverse transcriptase (Human immunodeficiency virus 1, UniProt Q72547, Y181I). Kind of assay: Inhibition of HIV-1 Mutant HIV-1 RT enzymes containing the single amino acid substitution Y181I.
Assay [2] addresses T1, Human immunodeficiency virus type 1 reverse transcriptase (Human immunodeficiency virus 1, UniProt Q72547). Kind of assay: Inhibition of HIV-1 wild-type RT.
Assay [3] deals with Human immunodeficiency virus type 1 reverse transcriptase (Human immunodeficiency virus 1, UniProt Q72547, V106A). Kind of assay: Inhibition of HIV-1 Mutant HIV-1 RT enzymes containing the single amino acid substitution V106A.
The target in assay [4] is Human immunodeficiency virus type 1 reverse transcriptase (Human immunodeficiency virus 1, UniProt Q72547, Y188L). Kind of assay: Inhibition of HIV-1 Mutant HIV-1 RT enzymes containing the single amino acid substitution Y188L.
Assay [5] has as its target Human immunodeficiency virus type 1 reverse transcriptase (Human immunodeficiency virus 1, UniProt Q72547, K103N). Kind of assay: Inhibition of HIV-1 Mutant HIV-1 RT enzymes containing the single amino acid substitution K103N.
In assay [6] the target is T1, Human immunodeficiency virus type 1 reverse transcriptase. Kind of assay: Inhibition of HIV-1 Mutant HIV-1 RT enzymes containing the single amino acid substitution […].
The species named for the next assay is Homo sapiens. Kind of assay: (§1) Cytotoxicity on normal human lymphocytes(HL) (O.D.=0.114+/-0.01). The class given is functional. Particulars: read-out: TC50 (the source's name).
The test system of assay [7] is CEM-SS. Kind of assay: Concentration which produces a 50% survival of HIV-1 infected cells relative to uninfected control CEM-SS cells (in vitro anti-HIV activity). It counts as functional, cell-based. Particulars: Homo sapiens. In outline: (§2)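 CEM-SS T4 lymphocytes infected with wild-type HIV-1. Protection from virus-induced cell death is scored against an AZT-treated positive control run under identical conditions. […] SI = IC50/EC50.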

Assay [8] deals with C8166. Kind of assay: Antiviral activity alone against HIV-IIIB in C8166 cells. The class given is functional, cell-based. Particulars: Homo sapiens. Put shortly:
(§3)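 C8166 CD4+ T-cell line (HTLV-I genome, only tat expressed) acutely infected with lymphocytotropic HIV-1 IIIB. […] Read-out is HIV-p24 antigen in supernatants. AZT positive control was run at the same time. SI = IC50/EC50.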

Another assay deals with Daudi. Kind of assay: Cytotoxicity on Daudi Human(DH) cell line (O.D.=0.129+/-0.018). It counts as functional. Particulars: read-out: TC50 (the source's name).
Another assay deals with NIH3T3. Kind of assay: Cytotoxicity on 3T3 fibroblasts (3T3F) murine cell line (O.D.=0.131+/-0.014). It counts as functional. Particulars: Mus musculus, read-out: TC50 (the source's name).
Assay [9] concerns C8166. Kind of assay: Synergistic antiviral activity of AZT (DDI) with the compound, against HIV-IIIB in C8166 cells. Particulars: Homo sapiens. The class given is functional, cell-based. In outline:
(§4)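 C8166 cells infected with HIV-IIIB and treated with compound combined with AZT (or DDI). Combination index calculated by the Chou-Talalay multiple drug effect analysis under both mutually exclusive and mutually nonexclusive assumptions.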

Assay [10] can be described thus: Selectivity index (IC50/EC50) was determined in CEM-SS cells. It counts as functional. In outline: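 CEM-SS (T4 lymphocyte) cells infected with wild-type HIV-1 were scored for protection from virus-induced cell death. […] SI = IC50/EC50. An AZT-treated positive control was run in parallel under identical conditions.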
A further assay is filed under the species Mus musculus. Kind of assay: Cytotoxicity on NSO murine cell line (O.D.=0.125+/-0.015). The class given is functional. Particulars: read-out: TC50 (the source's name).
Assay [11] concerns C8166. Kind of assay: Synergistic antiviral activity with AZT (DDI), against HIV-IIIB in C8166 cells. It counts as functional, cell-based. Particulars: Homo sapiens. Put shortly: as §4
Assay [12] is described as follows: Selectivity index (IC50/EC50) was determined in C8166 cells. It counts as functional.
The subject of assay [13] is CEM-SS. Kind of assay: Concentration which results in 50% survival of uninfected untreated control CEM-SS cells (cytotoxicity of the compound). It counts as functional, cell-based. Particulars: Homo sapiens, read-out: IC50 (the source's name).
Assay [14] concerns Human immunodeficiency virus 1. Kind of assay: Concentration which produces a 50% survival of HIV-1 infected cells relative to uninfected control C8166 cells. Particulars: Human immunodeficiency virus 1, C8166. The class given is functional, organism-based.
The test system of assay [15] is C8166. Kind of assay: (§5) Concentration which results in 50% survival of uninfected untreated control C8166 cells (cytotoxicity of the compound). The class given is functional, cell-based. Particulars: Homo sapiens. Put shortly: (§6)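 Toxicity in uninfected C8166 cells by MTT reduction to formazan, read spectrophotometrically.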
The nature of assay [16]: as §1. The class given is functional. Particulars: read-out: TC50 (the source's name).
Assay [17] concerns Human immunodeficiency virus 1. Kind of assay: Inhibition of HIV-1-p24 antigen production in monocyte-macrophages (cytotoxicity of the compound). It counts as organism-based. Put shortly: (§7)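 Macrophages from adherent PBMC (10^6/mL, RPMI-1640 with 20% heat-inactivated FCS), 10^5 per well, >95% pure, infected with monocytotropic HTLV-III Ba-L. Antiviral activity read 14 days after infection. […] SI = IC50/EC50. AZT control run in parallel.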

For assay [18], the system named is Human immunodeficiency virus 1. Kind of assay: Inhibition of HIV-1-p24 antigen production in monocyte-macrophages (in vitro anti-HIV-1 activity). The class given is functional, organism-based. In outline: as §7
Assay [19] can be described thus: Selectivity index was determined in CEM-SS cells. It counts as functional. In outline:
as §2

Assay [20] in a line: Selectivity index between IC50 of HIV-1-p24 and EC50 of HIV-1-p24 (IC50/EC50). It counts as functional. In outline:
as §7

The nature of assay [21]: Selectivity index was determined in C8166 cells. The class given is functional. In outline: as §3
The subject of assay [22] is C8166. The description is as §5. It counts as cell-based. Particulars: Homo sapiens. In outline: as §6

For orientation: Ki means the equilibrium dissociation constant of an inhibitor or competing ligand from its target. With `Cc1cc2nc(OCCNC(=S)Nc3ccc(Br)cn3)c3cccn3c2cc1C`, the Ki in assay [1] is 0.66 µM; in assay [2], 0.22 µM; in assay [3], 0.15 µM; in assay [4] it was 1.5 µM; in [5], 0.45 µM; in [6] it was 0.5 µM.
What is called EC50 is the concentration giving half of the maximal effect. The term IC50 denotes the concentration at which inhibition is half-maximal. Lower therefore signals greater potency in that assay. In the case of `O=c1c2cccn2c2ncccc2n1CCNC(=S)Nc1ccc(Br)cn1`, the CC50 is 680 µM in the assay filed under Homo sapiens; 690 µM with Daudi; 690 µM in the assay with NIH3T3; 700 µM in the assay listed under Mus musculus; more than 2 µM in the assay with CEM-SS [13]. Also, the EC50 with CEM-SS [7] worked out at 0.0052 µM; with C8166 [8], 0.124 µM; in the assay with C8166 [9] it was 0.015 µM; with C8166 [11], 0.05 µM; in [14], 0.124 µM. Moreover, the Ki in [1] turned out to be 0.4 µM; in [2], 0.009 µM; in assay [3], 0.05 µM; in assay [4], 0.13 µM; in [5] it was 0.25 µM; in assay [6], 0.095 µM. Also, the SI in [10] is more than 380; in assay [12], 89. Moreover, in the assay with C8166 [15], the IC50 worked out at 11 µM.
Molecule `S=C(NNc1nc2ccccc2n2cccc12)Nc1ccc(Br)cn1` gave a Ki in [2] of 1.9 µM.
Take `O=c1c2cccn2c2cccc(F)c2n1CC/N=C(\S)Nc1ccc(Br)cn1`: the CC50 was 960 µM in assay [16]; 1000 µM in the assay with Daudi; 1000 µM in the assay on NIH3T3; 1000 µM in the assay filed under Mus musculus; more than 0.02 µM in the assay with CEM-SS [13]. The EC50 in the assay with CEM-SS [7] amounted to 0.00047 µM; with C8166 [8], 0.025 µM; in the assay with C8166 [9], 0.003 µM; in assay [18], 0.002 µM; in the assay on C8166 [11], 0.002 µM; in [14], 0.025 µM. Also, the Ki in assay [1] is 0.2 µM; in [2] it was 0.009 µM; in [3], 0.015 µM; in assay [4], 0.2 µM; in assay [5], 0.16 µM; in assay [6], 0.17 µM. Besides, the figures for the IC50 (in assay [17]; in the assay with C8166 [15]) were 17 µM and 200 µM, respectively. Further, the SI in assay [19] is more than 43; in assay [20], 8800; in assay [21], 7990.
For the molecule `CC(C)=CCN1Cc2c(Cl)ccc3[nH]c(=S)n(c23)C[C@@H]1C` [TIVIRAPINE], in the assay with C8166 [22], the IC50 came out at 50 µM. In assay [21], the SI is reported as 1670. This molecule also gave an EC50 in assay [14] of 0.03 µM.
For the molecule `O=c1n(CCNC(=S)Nc2ccc(Br)cn2)c2ccccc2c2ccnn12`, the Ki in assay [1] was determined as 0.52 µM; in assay [2] it was 0.015 µM; in assay [3] it was 0.33 µM; in assay [4], 0.4 µM; in [5], 0.021 µM; in [6], 0.1 µM.
